Activity calls are given as the source filed them. The rule behind the calls is not given here.
How the values were obtained:
[1] = target: T1, Mitogen-activated protein kinase 9 (Homo sapiens, UniProt P45984); test: Inhibition of human JNK2alpha2 at 100 uM after 40 mins by [gamma-33ATP] radiometric assay relative to control
Target sequence in this assay (P45984 whole entry, looked up): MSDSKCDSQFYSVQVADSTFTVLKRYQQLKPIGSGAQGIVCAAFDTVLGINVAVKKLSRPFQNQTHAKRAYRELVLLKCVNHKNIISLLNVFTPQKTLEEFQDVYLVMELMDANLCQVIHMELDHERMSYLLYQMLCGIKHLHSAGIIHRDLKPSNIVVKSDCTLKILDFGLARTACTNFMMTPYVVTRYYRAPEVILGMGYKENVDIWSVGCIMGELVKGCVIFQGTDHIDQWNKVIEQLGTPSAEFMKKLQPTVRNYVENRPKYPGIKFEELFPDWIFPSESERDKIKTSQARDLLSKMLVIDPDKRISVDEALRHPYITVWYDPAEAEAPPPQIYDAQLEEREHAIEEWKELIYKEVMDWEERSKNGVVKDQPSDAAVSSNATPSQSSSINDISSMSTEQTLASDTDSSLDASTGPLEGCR

[2] = test system: Epidermal growth factor receptor (Homo sapiens), P00533 [L858R,T790M]; test: Inhibition of human EGFR L858R/T790M mutant at 10 uM GGMEDIYFEFMGGKKK as substrate measured after 40 mins in presence of [gamma-33P]ATP by radiometric assay
Summary of the method: (§1)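 EGFR T790M/L858R (human) in 8 mM MOPS pH 7.0, 0.2 mM EDTA, 250 μM peptide substrate, 10 mM Mg acetate, [γ-33P]-ATP (approx. 500 cpm/pmol); initiated with MgATP, 40 min room temperature, terminated with 3% phosphoric acid, P30 filtermat, 75 mM phosphoric acid and methanol washes, scintillation counting.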

[3] = target: T1, Mitogen-activated protein kinase 9; test: Inhibition of human JNK2alpha2 at 30 uM after 40 mins by [gamma-33ATP] radiometric assay relative to control
Target sequence in this assay (P45984 whole entry, looked up): as above

[4] = target: T2, Mitogen-activated protein kinase 10 (Homo sapiens, UniProt P53779); test: Inhibition of human JNK3 after 40 mins by [gamma-33ATP] radiometric assay relative to control
T2 sequence (P53779 whole entry): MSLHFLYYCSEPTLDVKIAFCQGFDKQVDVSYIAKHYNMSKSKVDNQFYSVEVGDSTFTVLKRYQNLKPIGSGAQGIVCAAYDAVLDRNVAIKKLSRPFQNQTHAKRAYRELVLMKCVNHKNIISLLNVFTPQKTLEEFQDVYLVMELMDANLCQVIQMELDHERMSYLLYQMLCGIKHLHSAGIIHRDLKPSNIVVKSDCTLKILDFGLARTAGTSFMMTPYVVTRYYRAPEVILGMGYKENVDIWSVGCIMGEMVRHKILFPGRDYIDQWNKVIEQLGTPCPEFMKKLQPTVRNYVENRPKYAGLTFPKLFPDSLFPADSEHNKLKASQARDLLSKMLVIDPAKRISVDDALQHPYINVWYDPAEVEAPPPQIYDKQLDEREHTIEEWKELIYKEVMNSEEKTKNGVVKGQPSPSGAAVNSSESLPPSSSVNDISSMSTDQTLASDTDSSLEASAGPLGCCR

[5] = target: T3, Mitogen-activated protein kinase 8 (Homo sapiens, UniProt P45983); test: Inhibition of human JNK1alpha1 at 10 uM after 40 mins by [gamma-33ATP] radiometric assay relative to control
T3 sequence (P45983 whole entry): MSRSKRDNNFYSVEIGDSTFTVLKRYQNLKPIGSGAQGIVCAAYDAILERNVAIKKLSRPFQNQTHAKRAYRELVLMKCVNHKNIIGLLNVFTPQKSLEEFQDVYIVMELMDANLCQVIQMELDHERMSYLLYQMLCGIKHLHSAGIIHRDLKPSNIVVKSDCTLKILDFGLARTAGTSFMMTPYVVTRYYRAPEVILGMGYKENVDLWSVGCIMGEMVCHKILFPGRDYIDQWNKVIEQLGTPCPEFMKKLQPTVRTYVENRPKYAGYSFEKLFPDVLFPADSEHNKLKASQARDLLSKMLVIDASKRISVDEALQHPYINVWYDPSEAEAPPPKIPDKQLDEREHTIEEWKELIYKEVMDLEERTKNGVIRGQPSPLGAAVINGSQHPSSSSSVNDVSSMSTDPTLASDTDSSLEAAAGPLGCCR

[6] = target: T3, Mitogen-activated protein kinase 8; test: Inhibition of human JNK1alpha1 at 100 uM after 40 mins by [gamma-33ATP] radiometric assay relative to control
[7] = target: T3, Mitogen-activated protein kinase 8; test: Inhibition of human JNK1alpha1 after 40 mins by [gamma-33ATP] radiometric assay relative to control
[8] = target: T3, Mitogen-activated protein kinase 8; test: Inhibition of human JNK1alpha1 at 30 uM after 40 mins by [gamma-33ATP] radiometric assay relative to control
[9] = test system: Epidermal growth factor receptor (Homo sapiens), P00533 [L858R]; test: Inhibition of human EGFR L858R at 10 uM using poly[Glu:Tyr] (4:1) as substrate measured after 40 mins in presence of [gamma-33P]ATP by radiometric assay
Sequence of Epidermal growth factor receptor (Homo sapiens), P00533 [L858R] (P00533 whole entry L858R): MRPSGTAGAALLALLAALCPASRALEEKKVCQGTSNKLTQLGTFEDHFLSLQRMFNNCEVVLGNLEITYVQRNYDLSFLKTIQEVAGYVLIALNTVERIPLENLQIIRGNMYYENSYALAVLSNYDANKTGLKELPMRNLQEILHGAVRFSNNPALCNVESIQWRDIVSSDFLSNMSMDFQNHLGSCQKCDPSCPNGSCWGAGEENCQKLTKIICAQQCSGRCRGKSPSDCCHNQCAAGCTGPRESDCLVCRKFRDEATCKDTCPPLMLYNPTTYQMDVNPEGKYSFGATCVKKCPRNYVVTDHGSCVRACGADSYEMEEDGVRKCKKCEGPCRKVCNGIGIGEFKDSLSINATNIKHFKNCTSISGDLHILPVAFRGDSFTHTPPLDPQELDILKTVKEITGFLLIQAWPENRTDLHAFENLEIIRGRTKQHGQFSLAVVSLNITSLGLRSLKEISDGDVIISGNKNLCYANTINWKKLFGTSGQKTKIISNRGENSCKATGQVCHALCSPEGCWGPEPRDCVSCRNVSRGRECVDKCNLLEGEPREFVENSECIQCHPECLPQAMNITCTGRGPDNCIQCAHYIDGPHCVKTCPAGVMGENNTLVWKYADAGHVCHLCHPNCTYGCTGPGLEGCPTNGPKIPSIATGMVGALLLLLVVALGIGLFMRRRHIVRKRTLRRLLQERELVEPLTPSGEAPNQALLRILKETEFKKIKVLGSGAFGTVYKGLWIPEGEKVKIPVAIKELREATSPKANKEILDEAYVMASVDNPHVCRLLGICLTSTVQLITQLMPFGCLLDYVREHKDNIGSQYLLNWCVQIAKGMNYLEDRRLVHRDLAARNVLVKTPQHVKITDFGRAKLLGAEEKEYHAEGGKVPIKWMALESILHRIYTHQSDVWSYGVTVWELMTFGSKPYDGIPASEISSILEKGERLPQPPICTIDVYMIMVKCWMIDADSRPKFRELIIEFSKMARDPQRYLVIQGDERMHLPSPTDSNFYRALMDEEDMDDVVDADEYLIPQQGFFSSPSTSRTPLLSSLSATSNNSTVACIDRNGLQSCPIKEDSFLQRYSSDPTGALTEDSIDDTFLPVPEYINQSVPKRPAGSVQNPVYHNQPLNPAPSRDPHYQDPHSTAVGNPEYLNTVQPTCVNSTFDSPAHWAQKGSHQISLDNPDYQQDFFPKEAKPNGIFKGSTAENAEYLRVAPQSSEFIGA
Summary of the method: (§2)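 Human EGFR L858R incubated in 8 mM MOPS pH 7.0, 0.2 mM EDTA, 10 mM MnCl2, 0.1 mg/mL poly(Glu,Tyr) 4:1, 10 mM Mg acetate, [γ-33P]-ATP (approx. 500 cpm/pmol); MgATP start, 40 min room temperature, 3% phosphoric acid stop, Filtermat A spotting, washes in 75 mM phosphoric acid and methanol, scintillation readout; % of uninhibited activity.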

[10] = target: Epidermal growth factor receptor (Homo sapiens, UniProt P00533, L858R); test: Inhibition of human EGFR L858R using poly[Glu:Tyr] (4:1) as substrate measured after 40 mins in presence of [gamma-33P]ATP by radiometric assay; summary of the method: as §2
Sequence of Epidermal growth factor receptor (Homo sapiens, UniProt P00533, L858R) (P00533 25-1210 L858R limits assumed): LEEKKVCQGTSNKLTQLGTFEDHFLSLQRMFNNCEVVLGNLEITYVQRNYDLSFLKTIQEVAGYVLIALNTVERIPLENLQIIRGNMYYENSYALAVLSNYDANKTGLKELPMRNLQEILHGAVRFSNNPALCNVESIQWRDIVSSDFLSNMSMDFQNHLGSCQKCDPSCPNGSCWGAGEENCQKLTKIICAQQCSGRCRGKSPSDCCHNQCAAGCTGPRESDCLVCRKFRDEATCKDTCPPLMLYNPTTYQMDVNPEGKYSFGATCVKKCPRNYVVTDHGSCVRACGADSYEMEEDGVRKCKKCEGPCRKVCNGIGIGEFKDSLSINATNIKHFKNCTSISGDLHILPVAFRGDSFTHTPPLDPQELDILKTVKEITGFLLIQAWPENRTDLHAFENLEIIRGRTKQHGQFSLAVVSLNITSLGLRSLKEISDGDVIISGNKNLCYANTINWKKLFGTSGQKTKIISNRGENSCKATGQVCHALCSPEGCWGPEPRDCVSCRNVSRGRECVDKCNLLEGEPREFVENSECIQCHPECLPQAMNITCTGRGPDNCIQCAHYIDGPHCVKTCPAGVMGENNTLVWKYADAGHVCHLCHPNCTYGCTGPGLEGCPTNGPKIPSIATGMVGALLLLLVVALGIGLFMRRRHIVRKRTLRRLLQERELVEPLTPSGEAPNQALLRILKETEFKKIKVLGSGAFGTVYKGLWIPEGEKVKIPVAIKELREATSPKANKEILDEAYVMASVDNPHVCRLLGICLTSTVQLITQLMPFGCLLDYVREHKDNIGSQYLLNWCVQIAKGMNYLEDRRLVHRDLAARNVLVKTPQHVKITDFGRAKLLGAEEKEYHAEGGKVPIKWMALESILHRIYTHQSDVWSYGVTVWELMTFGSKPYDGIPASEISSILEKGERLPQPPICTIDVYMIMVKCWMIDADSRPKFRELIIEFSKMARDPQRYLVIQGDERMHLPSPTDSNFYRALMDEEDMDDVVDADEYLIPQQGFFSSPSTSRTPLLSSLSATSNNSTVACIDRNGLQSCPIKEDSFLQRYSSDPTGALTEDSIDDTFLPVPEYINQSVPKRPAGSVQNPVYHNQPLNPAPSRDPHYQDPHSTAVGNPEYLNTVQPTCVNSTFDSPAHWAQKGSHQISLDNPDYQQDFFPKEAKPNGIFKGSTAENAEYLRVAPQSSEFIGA

[11] = target: Epidermal growth factor receptor (Homo sapiens, UniProt P00533, L858R/T790M); test: Inhibition of human EGFR L858R/T790M mutant GGMEDIYFEFMGGKKK as substrate measured after 40 mins in presence of [gamma-33P]ATP by radiometric assay; summary of the method: as §1
[12] = target: T1, Mitogen-activated protein kinase 9; test: Inhibition of human JNK2alpha2 at 10 uM after 40 mins by [gamma-33ATP] radiometric assay relative to control
Target sequence in this assay (P45984 whole entry, looked up): as the sequence (P45984 whole entry, looked up) above

[13] = target: T4, Epithelial discoidin domain-containing receptor 1 (Homo sapiens, UniProt Q08345); test: Inhibition of human DDR1 using KKKSPGEYVNIEFG as substrate after 40 mins by [gamma-33P]-ATP assay
T4 sequence (Q08345 whole entry, the tested form may be a part): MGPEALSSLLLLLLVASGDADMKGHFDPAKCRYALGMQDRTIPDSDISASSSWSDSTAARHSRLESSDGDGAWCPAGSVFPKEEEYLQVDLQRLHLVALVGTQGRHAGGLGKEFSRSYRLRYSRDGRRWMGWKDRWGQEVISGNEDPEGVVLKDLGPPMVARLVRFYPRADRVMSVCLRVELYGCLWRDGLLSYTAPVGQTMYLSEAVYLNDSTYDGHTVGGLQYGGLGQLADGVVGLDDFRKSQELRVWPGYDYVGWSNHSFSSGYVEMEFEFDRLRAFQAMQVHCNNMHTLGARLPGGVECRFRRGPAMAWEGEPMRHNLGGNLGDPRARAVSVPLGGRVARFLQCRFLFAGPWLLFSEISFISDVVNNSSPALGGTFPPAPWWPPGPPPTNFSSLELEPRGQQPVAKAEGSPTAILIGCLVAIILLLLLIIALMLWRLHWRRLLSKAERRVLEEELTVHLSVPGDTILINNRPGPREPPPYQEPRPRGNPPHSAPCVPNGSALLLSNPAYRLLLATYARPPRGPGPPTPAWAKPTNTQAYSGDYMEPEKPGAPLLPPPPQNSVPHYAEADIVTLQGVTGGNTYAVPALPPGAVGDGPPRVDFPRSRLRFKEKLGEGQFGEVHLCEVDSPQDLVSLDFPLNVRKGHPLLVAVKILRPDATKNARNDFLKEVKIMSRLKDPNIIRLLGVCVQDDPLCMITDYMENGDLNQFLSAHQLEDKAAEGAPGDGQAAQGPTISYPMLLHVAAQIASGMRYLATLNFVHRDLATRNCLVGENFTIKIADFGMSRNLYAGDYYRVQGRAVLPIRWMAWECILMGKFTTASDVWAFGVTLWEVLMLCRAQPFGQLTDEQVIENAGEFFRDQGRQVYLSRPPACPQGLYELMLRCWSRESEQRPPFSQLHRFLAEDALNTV
Summary of the method: (§3)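 Human DDR1 in 8 mM MOPS pH 7.0, 0.2 mM EDTA, 250 μM peptide substrate, 10 mM Mg acetate, [γ-33P]-ATP (approx. 500 cpm/pmol); started with MgATP, 40 min room temperature, stopped with 3% phosphoric acid, spotted on P30 filtermat, washed in 75 mM phosphoric acid and methanol, scintillation counted. Activity as % of no-inhibitor control.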

[14] = target: T2, Mitogen-activated protein kinase 10; test: Inhibition of human JNK3 at 10 uM after 40 mins by [gamma-33ATP] radiometric assay relative to control
[15] = target: T1, Mitogen-activated protein kinase 9; test: Inhibition of human JNK2alpha2 after 40 mins by [gamma-33ATP] radiometric assay relative to control
[16] = target: T4, Epithelial discoidin domain-containing receptor 1; test: Inhibition of human DDR1 at 10 uM using KKKSPGEYVNIEFG as substrate after 40 mins by [gamma-33P]-ATP assay; summary of the method: as §3
[17] = target: T5, Discoidin domain-containing receptor 2 (Homo sapiens) (UniProt Q16832); test: Inhibition of human DDR2 at 10 uM using KKSRGDYMTMQIG as substrate after 40 mins by [gamma-33P]-ATP assay
T5 sequence (whole entry): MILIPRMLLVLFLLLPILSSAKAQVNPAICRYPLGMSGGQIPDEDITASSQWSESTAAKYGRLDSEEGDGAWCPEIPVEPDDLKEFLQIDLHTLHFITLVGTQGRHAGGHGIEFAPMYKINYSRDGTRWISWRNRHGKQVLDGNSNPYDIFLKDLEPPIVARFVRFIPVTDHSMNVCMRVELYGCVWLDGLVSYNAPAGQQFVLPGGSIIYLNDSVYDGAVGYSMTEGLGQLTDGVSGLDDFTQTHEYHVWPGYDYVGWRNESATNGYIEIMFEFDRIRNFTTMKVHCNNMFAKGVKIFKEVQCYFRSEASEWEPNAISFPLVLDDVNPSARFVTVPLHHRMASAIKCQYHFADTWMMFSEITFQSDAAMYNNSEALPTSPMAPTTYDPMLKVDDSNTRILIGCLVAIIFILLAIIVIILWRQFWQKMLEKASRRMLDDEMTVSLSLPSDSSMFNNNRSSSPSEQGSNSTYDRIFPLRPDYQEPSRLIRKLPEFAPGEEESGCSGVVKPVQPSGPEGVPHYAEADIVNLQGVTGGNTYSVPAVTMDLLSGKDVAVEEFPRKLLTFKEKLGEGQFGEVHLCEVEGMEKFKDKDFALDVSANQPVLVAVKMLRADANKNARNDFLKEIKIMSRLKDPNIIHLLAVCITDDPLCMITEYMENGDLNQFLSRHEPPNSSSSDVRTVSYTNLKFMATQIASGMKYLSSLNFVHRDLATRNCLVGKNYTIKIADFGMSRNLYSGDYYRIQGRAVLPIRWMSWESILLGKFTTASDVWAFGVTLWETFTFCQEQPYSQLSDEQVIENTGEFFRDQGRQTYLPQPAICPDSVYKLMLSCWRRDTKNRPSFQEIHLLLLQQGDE
Summary of the method: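 Human DDR2 in 8 mM MOPS pH 7.0, 0.2 mM EDTA, 250 μM peptide, 10 mM MnCl2 plus 10 mM Mg acetate, [γ-33P]-ATP (approx. 500 cpm/pmol). Reaction started with MgATP, run 40 min at room temperature, quenched with 3% phosphoric acid; P30 filtermat capture, phosphoric acid/methanol washes, scintillation counting; activity relative to no-inhibitor control set as 100%.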

With `N#Cc1ccc2c(c1)N/C(=C\C(=O)c1cccc3ccccc13)C(=O)N2` the inhibition [1] was “inactive”, the inhibition [2] was “inactive” and the inhibition [3] was “inactive”. The IC50 [4] was 0.19 µM, the inhibition [5] was “inactive” and the inhibition [6] was “inactive”. For the same compound, the IC50 [7] was over 100 µM, the inhibition [8] was “inactive” and the inhibition [9] was “inactive”. For the same compound, the IC50 [10] was over 10 µM, the IC50 [11] was over 10 µM and the inhibition [12] was “inactive”. For the same compound, the IC50 [13] was over 10 µM, the inhibition [14] was 88% and the IC50 [15] was over 100 µM.
For `COc1cccc(C(=O)/C=C2\Nc3ccccc3NC2=O)c1`, the inhibition [1] was “inactive”, the inhibition [3] was “inactive” and the inhibition [16] was “inactive”. The IC50 [4] was 5.6 µM, the inhibition [17] was “Active” and the inhibition [5] was “inactive”. For the same compound, the inhibition [6] was “inactive”, the inhibition [8] was “inactive” and the inhibition [12] was “inactive”. It also gave an inhibition [14] of 70%.

Source: ChEMBL document CHEMBL4765361, “Rational modification, synthesis and biological evaluation of 3,4-dihydroquinoxalin-2(1H)-one derivatives as potent and selective c-Jun N-terminal kinase 3 (JNK3) inhibitors” (Eur J Med Chem, 2020)
